This is an account of results in ChEMBL document CHEMBL2439968, “Spectroscopic identification and anti-biofilm properties of polar metabolites from the medicinal plant Helichrysum italicum against Pseudomonas aeruginosa” (2013).

Assay [1] has as its system Pseudomonas aeruginosa. The experiment in a line: Antimicrobial activity against Pseudomonas aeruginosa PaM02 at > 128 ug/ml by microtitre plate reader analysis. The assay is classed as functional, organism-based. The procedure, abridged: (§1)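 Clinical mucoid strain grown overnight in LB broth at 37 °C and diluted with saline to OD600 around 1, then 100-fold. Compound in LB was added to an equal volume of cells, giving a final 5.0 × 10^5 CFU/ml and 128 µg/ml compound. Negative control was LB plus the matching DMSO level, with sterility and no-compound wells. Growth was read as turbidity at 600 nm; tobramycin served as positive control.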

In assay [2] the test system is Pseudomonas aeruginosa. Nature of the assay: Bactericidal activity against Pseudomonas aeruginosa PaM02 at 128 ug/ml after 16 hrs by time kill analysis (reference value: 2.322 log10 CFU/ml). The assay is classed as functional.
Assay [3] concerns Pseudomonas aeruginosa. The experiment in a line: Bactericidal activity against Pseudomonas aeruginosa PaM02 at 128 ug/ml after 4 hrs by time kill analysis (reference value: 2.322 log10 CFU/ml). The assay is classed as functional.
In assay [4] the test system is Pseudomonas aeruginosa. Nature of the assay: Antimicrobial activity against Pseudomonas aeruginosa PaM02 assessed as growth inhibition at 0.323 umol/ml by microtitre plate reader analysis. The assay is classed as functional. The procedure, abridged: as §1
Assay [5] relates to Pseudomonas aeruginosa. The experiment in a line: Bactericidal activity against Pseudomonas aeruginosa PaM02 at 128 ug/ml after 24 hrs by time kill analysis (reference value: 2.322 log10 CFU/ml). It is filed as functional.
Assay [6] deals with Pseudomonas aeruginosa. Nature of the assay: Bactericidal activity against Pseudomonas aeruginosa PaM02 at 128 ug/ml after 8 hrs by time kill analysis (reference value: 2.322 log10 CFU/ml). It is filed as functional.
The subject of assay [7] is Pseudomonas aeruginosa. Nature of the assay: Antimicrobial activity against Pseudomonas aeruginosa PaM02 biofilm at 128 ug/ml after 24 hrs by crystal violet staining-based ELISA reader analysis. The settings on record: PaM02, 24 h. It is filed as functional. In a few lines:
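Preformed biofilm was grown from 100 µL of 1.0 × 10^7 CFU/ml inoculum for 24 h at 37 °C in polystyrene wells. Planktonic cells were removed and wells rinsed with PBS. Compound at 128 µg/ml final in LB was added for a further 24 h at 37 °C. Biofilm was stained with 1% crystal violet, destained with 95% ethanol and read at 570 nm. Reduction = [(Ac−At)/Ac] × 100 versus LB/DMSO controls.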

Assay [8] concerns Pseudomonas aeruginosa. The experiment in a line: Inhibition of biofilm formation of Pseudomonas aeruginosa PaM02 at 128 ug/ml after 24 hrs by crystal violet staining-based ELISA reader analysis. To be noted: PaM02, 24 h. It is filed as functional. In a few lines:
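Prevention assay: compound at 128 µg/ml final in LB was incubated in polystyrene wells overnight at 4 °C, aspirated, and wells washed with PBS. Wells were seeded with 100 µL of 1.0 × 10^7 CFU/ml inoculum and incubated 24 h at 37 °C. Biofilm was stained with 1% crystal violet, destained with 95% ethanol and read at 570 nm. Inhibition = [(Ac−At)/Ac] × 100 versus LB-preincubated controls.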

For assay [9], the system named is Pseudomonas aeruginosa. Nature of the assay: Antimicrobial activity against Pseudomonas aeruginosa PaM02 assessed as growth inhibition at 0.315 umol/ml by microtitre plate reader analysis. The assay is classed as functional. In a few lines:
as §1

Assay [10] concerns Pseudomonas aeruginosa. The experiment in a line: Antimicrobial activity against Pseudomonas aeruginosa PaM02 assessed as growth inhibition at 0.245 umol/ml by microtitre plate reader analysis. The assay is classed as functional. The procedure, abridged:
as §1

Assay [11] has as its system Pseudomonas aeruginosa. Nature of the assay: Antimicrobial activity against Pseudomonas aeruginosa PaM02 assessed as growth inhibition at 0.008 umol/ml by microtitre plate reader analysis. It is filed as functional. The procedure, abridged: as §1

The source made the active and inactive calls. The rule behind the calls is not given here.

Turning to `COc1cc(/C=C/c2ccc(O[C@@H]3O[C@H](COC(=O)CC(=O)O)[C@@H](O)[C@H](O)[C@H]3O)cc2)oc(=O)c1`, the outcome with Pseudomonas aeruginosa [1] was inactive.

For orientation: inhibition means how much of the control response was suppressed. Turning to `C=C(CO[C@@H]1O[C@H](CO)[C@@H](O)[C@H](O)[C@H]1O)[C@@H]1Oc2ccc(C(C)=O)cc2[C@@H]1O`, the Activity is listed as 1.927 log10CFU/ml in the assay on Pseudomonas aeruginosa [2], 2.136 log10CFU/ml in the assay on Pseudomonas aeruginosa [3], 1.881 log10CFU/ml in the assay on Pseudomonas aeruginosa [5] and 1.974 log10CFU/ml in the assay on Pseudomonas aeruginosa [6]. The “growth inhibition (GI)” value in the assay with Pseudomonas aeruginosa [4] is given as 17%. In the assay on Pseudomonas aeruginosa [7], this molecule came in with an inhibition at 128 µg/mL of 16%.

Consider `C=C(CO)[C@@H]1Oc2ccc(C(C)=O)cc2[C@@H]1O[C@@H]1O[C@H](CO)[C@@H](O)[C@H](O)[C@H]1O`, for which, in the assay with Pseudomonas aeruginosa [1], the result was inactive. The inhibition at 128 µg/mL in the assay with Pseudomonas aeruginosa [7] was 9%.

As for `O=C(/C=C/c1ccc(O)c(O)c1)O[C@@H]1C[C@](O)(C(=O)O)C[C@@H](OC(=O)/C=C/c2ccc(O)c(O)c2)[C@H]1O`, in the assay with Pseudomonas aeruginosa [1], the outcome was inactive.

`O=C(/C=C/c1ccc(O)c(O)c1)O[C@@H]1C[C@](O)(C(=O)O)C[C@@H](O)[C@H]1O` [CHLOROGENIC ACID] registered an inhibition at 128 µg/mL with Pseudomonas aeruginosa [8] of 45%. The result in the assay on Pseudomonas aeruginosa [1] was inactive.

Take `COc1cc2c(c(O[C@@H]3O[C@H](COC(=O)CC(=O)O)[C@@H](O)[C@H](O)[C@H]3O)c1)C(=O)OC2`: the outcome in the assay with Pseudomonas aeruginosa [1] was inactive. For the same molecule, in the assay on Pseudomonas aeruginosa [7], 128 µg/mL produced 27% inhibition.

On to `COc1cc(=O)oc([C@H]2[C@H](c3ccc(O[C@@H]4O[C@H](CO)[C@@H](O)[C@H](O)[C@H]4O)cc3)[C@H](c3cc(OC)cc(=O)o3)[C@H]2c2ccc(O[C@@H]3O[C@H](CO)[C@@H](O)[C@H](O)[C@H]3O)cc2)c1`, for which, in the assay with Pseudomonas aeruginosa [1], the outcome was inactive.

With `COc1cc(/C=C/c2ccc(O[C@@H]3O[C@H](COC(=O)CC(C)(O)CC(=O)O)[C@@H](O)[C@H](O)[C@H]3O)cc2)oc(=O)c1` (some centres undefined), the result in the assay on Pseudomonas aeruginosa [1] was inactive.

`COc1cc2c(c(O[C@@H]3O[C@H](CO)[C@@H](O)[C@H](O)[C@H]3O)c1)C(=O)OC2`: the outcome in the assay with Pseudomonas aeruginosa [1] was inactive.

Regarding `COc1cc(/C=C/c2ccc(O[C@@H]3O[C@H](CO)[C@@H](O)[C@H](O)[C@H]3O)cc2)oc(=O)c1`, the Activity in the assay with Pseudomonas aeruginosa [2] is 1.055 log10CFU/ml; in the assay on Pseudomonas aeruginosa [3] it was 1.157 log10CFU/ml; in the assay with Pseudomonas aeruginosa [5], 1.045 log10CFU/ml; in the assay on Pseudomonas aeruginosa [6], 1.103 log10CFU/ml. Further, in the assay on Pseudomonas aeruginosa [9], the “growth inhibition (GI)” value turned out to be 53%.

As for `COc1cc([C@H]2Oc3c(OC)cc(CCCO)cc3[C@@H]2CO)ccc1O[C@@H]1O[C@H](CO)[C@@H](O)[C@H](O)[C@H]1O`, the Activity with Pseudomonas aeruginosa [2] came to 1.811 log10CFU/ml; in the assay with Pseudomonas aeruginosa [3] it was 2.043 log10CFU/ml; with Pseudomonas aeruginosa [5] it was 1.765 log10CFU/ml; with Pseudomonas aeruginosa [6], 1.858 log10CFU/ml. Also, in the assay with Pseudomonas aeruginosa [10], the “growth inhibition (GI)” value was 21%.

With `NC[C@H]1O[C@H](O[C@H]2[C@H](O)[C@@H](O[C@H]3O[C@H](CO)[C@@H](O)[C@H](N)[C@H]3O)[C@H](N)C[C@@H]2N)[C@H](N)C[C@@H]1O` [TOBRAMYCIN], in the assay on Pseudomonas aeruginosa [11], the “growth inhibition (GI)” value was 100%.

For the molecule `O=C1OCc2cc(O)cc(O[C@@H]3O[C@H](CO)[C@@H](O)[C@H](O)[C@H]3O)c21`, in the assay with Pseudomonas aeruginosa [1], the outcome was inactive.
